{"data": "Results of several laboratories", "target": "Vascular endothelial growth factor receptor 3 (FLT4, Homo sapiens, UniProt P35916)", "note": "Compare with care: the assays were run in different laboratories."}
{"SMILES": "Nc1ncc(-c2nc(N3CCOCC3)nc(N3CCOCC3)n2)c(C(F)F)n1", "test": "cell-free assay, competition with immobilised ligand", "setting": "10 µM", "measurement": "remaining binding", "value": "77%"}
{"SMILES": "Cc1nn(C)cc1-c1nc2c(N3CCN(Cc4ccc(Cl)cc4)CC3)c(Cl)cnc2[nH]1", "test": "binding, competition with immobilised ligand", "setting": "1 µM", "measurement": "remaining binding", "value": "0%"}
{"SMILES": "N#CC1(c2ccccn2)CCN(Cc2cc(C(=O)O)c(=O)n3ccccc23)CC1", "test": "cell-free assay, competition with immobilised ligand", "setting": "1 µM", "measurement": "remaining binding", "value": "100%"}
{"SMILES": "COCc1c(-c2cc3cc(C)cc(OC)c3s2)c2c(N)ncnn2c1CN1CCNC(=O)C1", "test": "cell-free assay, competition with immobilised ligand", "setting": "1 µM", "measurement": "inhibition", "value": "93.8%"}
{"SMILES": "O=c1[nH]c2ccccc2n1C1CCN(Cc2ccc(-c3[nH]c4cc5ncnc5cc4nc3-c3ccccc3)cc2)CC1", "test": "cell-free assay", "setting": "0.5 µM", "measurement": "remaining signal", "value": "98.7%"}
{"SMILES": "COc1cc(Nc2ncc(F)c(Nc3ccc4c(n3)NC(=O)C(C)(C)O4)n2)cc(OC)c1OC", "test": "binding", "setting": "10 µM", "measurement": "inhibition", "value": "100%"}
{"SMILES": "Cn1cc(-c2cc(F)cc(N3CCn4c(cc5c4CCCC5)C3=O)c2CO)cc(Nc2ccc(N3CCN(C4COC4)CC3)cn2)c1=O", "test": "enzyme activity, inhibitor", "setting": "0.1 µM", "measurement": "inhibition", "value": "12%"}
{"SMILES": "Cn1cncc1[C@@](O)(COc1ccc(C#N)cc1-c1ccc(OC(F)(F)F)cc1)c1ccc(C#N)cc1", "test": "cell-free assay, competition with immobilised ligand", "setting": "1 µM", "measurement": "remaining binding", "value": "90%"}
{"SMILES": "Cn1cc(-c2cccc(N3CCc4c(sc5c4CC(C)(C)C5)C3=O)c2CO)cc(Nc2ccncn2)c1=O", "test": "enzyme activity, inhibitor", "setting": "1 µM", "measurement": "inhibition", "value": "13%"}
{"SMILES": "COc1ncccc1-c1cnn2ccc(N3CCN(C(=O)OC(C)C)CC3)nc12", "test": "binding, competition with immobilised ligand", "setting": "1 µM", "measurement": "remaining binding", "value": "99%"}
{"SMILES": "CC(C)(C)c1cc(C=C(C#N)C#N)cc(Br)c1O", "test": "enzyme activity, inhibitor", "setting": "0.5 µM", "measurement": "remaining activity", "value": "102%"}
